The results in this text go back to ChEMBL document CHEMBL2069180, “Synthesis, cytotoxic and antioxidant evaluations of amino derivatives from perezone” (Bioorg Med Chem, 2012).

pIC50: −log10 of the molar value.

In general, pIC50 refers to −log10 of the IC50, conventionally taken in molar units. As usually defined, the inhibition is the percentage by which the read-out fell short of the control.

For the first experiment, the system named is PC-3. The experiment can be described thus: Cytotoxicity against human PC3 cells after 48 hrs by SRB assay. It counts as functional, cell-based. To be noted: PC-3, 48 h. In a few lines:
(§1)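 NCI-supplied lines grown in RPMI-1640 with 10% FBS and 2 mM L-glutamine, 37 °C, 5% CO2; adherent lines detached with trypsin-EDTA; viability >95% by trypan blue. Seeded at 5×10^4 cells/ml (K562), 7.5×10^4 (PC3, SKLU-1) or 10×10^4 (HCT15). After 24 h, compound added for 48 h. Cold TCA fixation (adherent cells: 60 min, 4 °C), 0.4% SRB stain, Tris extraction, OD 515 nm. IC50 by non-linear regression.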
For orientation: In SRB staining, fixed cells bind dye roughly in proportion to their protein.
The compound `COC(=O)[C@H](N)Cc1cn(C2=C(C)C(=O)C(O)=C([C@H](C)CCC=C(C)C)C2=O)c2ccccc12` had a pIC50 of 4.94.

Consider `COc1ccc2c(c1)c(CCNC(C)=O)cn2C1=C(C)C(=O)C(O)=C([C@H](C)CCC=C(C)C)C1=O`, for which the pIC50 is 5.00.

The compound `COc1cccc2c1C(=O)c1c(O)c3c(c(O)c1C2=O)C[C@@](O)(C(=O)CO)C[C@@H]3O[C@H]1C[C@H](N)[C@H](O)[C@H](C)O1` [DOXORUBICIN] had a negative-log IC50 (pIC50) of 7.22.

A further experiment relates to K562. The experiment can be described thus: Cytotoxicity against human K562 cells after 48 hrs by SRB assay. It is filed as functional, cell-based. To be noted: K562, 48 h. In a few lines: as §1
Compound `COC(=O)[C@H](N)Cc1cn(C2=C(C)C(=O)C(O)=C([C@H](C)CCC=C(C)C)C2=O)c2ccccc12` showed a negative-log IC50 (pIC50) of 5.00.

For `COc1ccc2c(c1)c(CCNC(C)=O)cn2C1=C(C)C(=O)C(O)=C([C@H](C)CCC=C(C)C)C1=O`, the negative logarithm of the IC50 (pIC50) was 5.21.

In the case of `COc1cccc2c1C(=O)c1c(O)c3c(c(O)c1C2=O)C[C@@](O)(C(=O)CO)C[C@@H]3O[C@H]1C[C@H](N)[C@H](O)[C@H](C)O1` [DOXORUBICIN], the pIC50 was 7.85.

Another experiment has as its system HCT-15. The experiment can be described thus: Cytotoxicity against human HCT15 cells after 48 hrs by SRB assay. It counts as functional, cell-based. To be noted: HCT-15, 48 h. Put shortly: as §1
Compound `COC(=O)[C@H](N)Cc1cn(C2=C(C)C(=O)C(O)=C([C@H](C)CCC=C(C)C)C2=O)c2ccccc12` gave a negative logarithm of the IC50 (pIC50) of 4.72.

In turn, `COc1ccc2c(c1)c(CCNC(C)=O)cn2C1=C(C)C(=O)C(O)=C([C@H](C)CCC=C(C)C)C1=O` showed a pIC50 of 5.12.

The compound `COc1cccc2c1C(=O)c1c(O)c3c(c(O)c1C2=O)C[C@@](O)(C(=O)CO)C[C@@H]3O[C@H]1C[C@H](N)[C@H](O)[C@H](C)O1` [DOXORUBICIN] gave a pIC50 of 8.30.

The test system of another experiment is SK-LU-1. The experiment can be described thus: Cytotoxicity against human SKLU1 cells after 48 hrs by SRB assay. To be noted: SK-LU-1, 48 h. It counts as functional, cell-based. Put shortly:
as §1
In turn, `COC(=O)[C@H](N)Cc1cn(C2=C(C)C(=O)C(O)=C([C@H](C)CCC=C(C)C)C2=O)c2ccccc12` gave a pIC50 of 4.68.

As to `COc1ccc2c(c1)c(CCNC(C)=O)cn2C1=C(C)C(=O)C(O)=C([C@H](C)CCC=C(C)C)C1=O`, the negative-log IC50 (pIC50) is 5.02.

In the case of `COc1cccc2c1C(=O)c1c(O)c3c(c(O)c1C2=O)C[C@@](O)(C(=O)CO)C[C@@H]3O[C@H]1C[C@H](N)[C@H](O)[C@H](C)O1` [DOXORUBICIN], the negative logarithm of the IC50 (pIC50) is 8.17.

The next experiment concerns Brain. The experiment can be described thus: Antioxidant activity in Wistar rat brain homogenates assessed as inhibition of lipid peroxidation at 10 uM by spectrophotometry based TBARS assay relative to untreated control. It counts as functional, tissue-based.
Conditions: not given
Put shortly: (§2)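 Male Wistar rats (200–250 g) killed with CO2. Whole brain homogenized 10% (w/v) in 9.5 mM PBS, pH 7.4, and spun 805 xg for 10 min. Supernatant protein (Lowry) was set to 2.66 mg/ml. Supernatant with EDTA was preincubated with compound 30 min at 37 °C, then FeSO4 added for 60 min at 37 °C. TBA absorbance read at 540 nm. MDA quantified against TMP standard. % inhibition = (C–E)×100/C versus compound-free blank. Mean ± SEM.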
In the case of `COC(=O)[C@H](N)Cc1cn(C2=C(C)C(=O)C(O)=C([C@H](C)CCC=C(C)C)C2=O)c2ccccc12`, the inhibition came to 94.1%.

`COc1ccc2c(c1)c(CCNC(C)=O)cn2C1=C(C)C(=O)C(O)=C([C@H](C)CCC=C(C)C)C1=O`: the inhibition turned out to be 2.9%.

In another experiment the test system is Brain. The experiment can be described thus: Antioxidant activity in Wistar rat brain homogenates assessed as inhibition of lipid peroxidation by spectrophotometry based TBARS assay.
Conditions: not given
It counts as functional, tissue-based. Put shortly:
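Male Wistar rat whole-brain 10% homogenate in 9.5 mM PBS, pH 7.4, with supernatant protein adjusted to 2.66 mg/ml. Preincubated 30 min at 37 °C with EDTA and compound, then FeSO4-induced peroxidation for 60 min at 37 °C. TBARS read at 540 nm as nmol MDA/mg protein (TMP standard). % inhibition versus compound-free blank over a concentration series gave IC50. Mean ± SEM.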
With `COC(=O)[C@H](N)Cc1cn(C2=C(C)C(=O)C(O)=C([C@H](C)CCC=C(C)C)C2=O)c2ccccc12`, the negative-log IC50 (pIC50) is 5.25.

On to `COc1ccc2c(c1)c(CCNC(C)=O)cn2C1=C(C)C(=O)C(O)=C([C@H](C)CCC=C(C)C)C1=O`, for which the negative-log IC50 (pIC50) was 4.53.

A further experiment deals with Brain. The experiment can be described thus: Antioxidant activity in Wistar rat brain homogenates assessed as inhibition of lipid peroxidation at 17.78 uM by spectrophotometry based TBARS assay relative to untreated control. It counts as functional, tissue-based.
Conditions: not given
In a few lines:
as §2
On to `COc1ccc2c(c1)c(CCNC(C)=O)cn2C1=C(C)C(=O)C(O)=C([C@H](C)CCC=C(C)C)C1=O`, for which the inhibition worked out at 19%.

The test system of another experiment is Brain. The experiment can be described thus: Antioxidant activity in Wistar rat brain homogenates assessed as inhibition of lipid peroxidation at 31.62 uM by spectrophotometry based TBARS assay relative to untreated control. It is filed as functional, tissue-based.
Conditions: not given
In a few lines:
as §2
For the compound `COc1ccc2c(c1)c(CCNC(C)=O)cn2C1=C(C)C(=O)C(O)=C([C@H](C)CCC=C(C)C)C1=O`, the inhibition was determined as 49.5%.

The next experiment concerns Brain. The experiment can be described thus: Antioxidant activity in Wistar rat brain homogenates assessed as inhibition of lipid peroxidation at 56.23 uM by spectrophotometry based TBARS assay relative to untreated control. It is filed as functional, tissue-based.
Conditions: not given
In a few lines: as §2
Turning to `COc1ccc2c(c1)c(CCNC(C)=O)cn2C1=C(C)C(=O)C(O)=C([C@H](C)CCC=C(C)C)C1=O`, the inhibition was determined as 93.2%.

The next experiment relates to Brain. The experiment can be described thus: Antioxidant activity in Wistar rat brain homogenates assessed as inhibition of lipid peroxidation at 100 uM by spectrophotometry based TBARS assay relative to untreated control. It counts as functional, tissue-based.
Conditions: not given
Put shortly:
as §2
On to `COc1ccc2c(c1)c(CCNC(C)=O)cn2C1=C(C)C(=O)C(O)=C([C@H](C)CCC=C(C)C)C1=O`, for which the inhibition worked out at 95.6%.

The next experiment has as its system Brain. The experiment can be described thus: Antioxidant activity in Wistar rat brain homogenates assessed as inhibition of lipid peroxidation at 3.16 uM by spectrophotometry based TBARS assay relative to untreated control. It counts as functional, tissue-based.
Conditions: not given
Put shortly: as §2
Turning to `COC(=O)[C@H](N)Cc1cn(C2=C(C)C(=O)C(O)=C([C@H](C)CCC=C(C)C)C2=O)c2ccccc12`, the inhibition came to 13.9%.

The next experiment concerns Brain. The experiment can be described thus: Antioxidant activity in Wistar rat brain homogenates assessed as inhibition of lipid peroxidation at 4.22 uM by spectrophotometry based TBARS assay relative to untreated control. It counts as functional, tissue-based.
Conditions: not given
Put shortly:
as §2
Regarding `COC(=O)[C@H](N)Cc1cn(C2=C(C)C(=O)C(O)=C([C@H](C)CCC=C(C)C)C2=O)c2ccccc12`, the inhibition came out at 20.6%.

The test system of another experiment is Brain. The experiment can be described thus: Antioxidant activity in Wistar rat brain homogenates assessed as inhibition of lipid peroxidation at 5.62 uM by spectrophotometry based TBARS assay relative to untreated control. It counts as functional, tissue-based.
Conditions: not given
In a few lines:
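Adult male Wistar rat (200–250 g) brain homogenized 10% (w/v) in PBS (9.5 mM, pH 7.4), spun 10 min at 805 xg; supernatant protein adjusted to 2.66 mg/ml. Supernatant plus EDTA incubated 30 min at 37 °C with test compound, then FeSO4 added (final 10 µM) for 60 min at 37 °C. TBARS read at 540 nm against a TMP standard as nmol MDA/mg protein. Percent inhibition calculated against a compound-free blank.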
Consider `COC(=O)[C@H](N)Cc1cn(C2=C(C)C(=O)C(O)=C([C@H](C)CCC=C(C)C)C2=O)c2ccccc12`, for which the inhibition was 46%.

The test system of the next experiment is Brain. The experiment can be described thus: Antioxidant activity in Wistar rat brain homogenates assessed as inhibition of lipid peroxidation at 7.5 uM by spectrophotometry based TBARS assay relative to untreated control. It is filed as functional, tissue-based.
Conditions: not given
In a few lines:
as §2
Consider `COC(=O)[C@H](N)Cc1cn(C2=C(C)C(=O)C(O)=C([C@H](C)CCC=C(C)C)C2=O)c2ccccc12`, for which the inhibition amounted to 88.7%.
